From ChEMBL document CHEMBL1134227, “The design of phenylglycine containing benzamidine carboxamides as potent and selective inhibitors of factor Xa” (Bioorg Med Chem Lett, 2001)
Several values for one entry are separate records, joined by “and”; a condition that tells them apart may be missing. Identical values can stand only once.

Experiments:
[1] = target: Prothrombin (Homo sapiens, UniProt P00734); assay: Affinity for human thrombin
Summary of the method: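 Chromogenic assay with 1 nM human thrombin and Pefachrome-TH substrate, in 100 mM phosphate buffer with 0.1% bovine serum albumin at pH 7.4. Compounds were dissolved in Me₂SO and diluted into the buffer. Hydrolysis was followed as the rise in optical density at 405 on a microplate reader.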

[2] = target: Coagulation factor X (Homo sapiens, UniProt P00742); assay: Binding affinity against human coagulation factor Xa
Coagulation factor X, sequence (P00742 41-179 limits assumed): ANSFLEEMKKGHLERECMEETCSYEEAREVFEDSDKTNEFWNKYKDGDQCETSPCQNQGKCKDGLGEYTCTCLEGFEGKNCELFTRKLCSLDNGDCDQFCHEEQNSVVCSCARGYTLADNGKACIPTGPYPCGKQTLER
Coagulation factor X, sequence (P00742 235-488 limits assumed): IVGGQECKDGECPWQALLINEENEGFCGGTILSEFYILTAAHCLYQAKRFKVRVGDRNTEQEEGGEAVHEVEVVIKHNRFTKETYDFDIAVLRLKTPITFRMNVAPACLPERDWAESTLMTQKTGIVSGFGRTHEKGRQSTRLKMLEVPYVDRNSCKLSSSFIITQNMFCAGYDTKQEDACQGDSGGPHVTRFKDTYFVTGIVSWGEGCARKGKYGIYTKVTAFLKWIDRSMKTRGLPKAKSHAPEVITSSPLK
Summary of the method: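 Human fXa at 100 pM final with Pefachrome-FXA substrate, in 100 mM phosphate buffer with 0.1% bovine serum albumin at pH 7.4. Compounds were taken from Me₂SO stocks into the buffer.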

[3] = target: Serine protease 1 (Homo sapiens, UniProt P07477); assay: Binding affinity against human trypsin
Serine protease 1, sequence (P07477 whole entry): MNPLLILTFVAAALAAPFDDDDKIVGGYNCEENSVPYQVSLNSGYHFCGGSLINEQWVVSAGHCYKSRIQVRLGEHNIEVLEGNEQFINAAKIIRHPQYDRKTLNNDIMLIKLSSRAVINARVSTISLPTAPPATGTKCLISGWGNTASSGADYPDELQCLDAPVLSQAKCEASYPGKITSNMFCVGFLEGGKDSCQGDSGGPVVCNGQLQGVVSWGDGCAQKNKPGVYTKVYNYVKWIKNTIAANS
Summary of the method: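 Human trypsin at 1 nM final with Pefachrome-TRY chromogenic substrate, in 100 mM phosphate, 0.1% bovine serum albumin, pH 7.4. Test compounds were dissolved in Me₂SO and diluted into the assay buffer. The read-out was the optical density increase at 405 from substrate cleavage.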

Row | Structure (SMILES) | Ki [1] [µM] | Ki [2] [µM] | Ki [3]
1 | N=C(N)c1cccc(C(=O)N[C@@H](C(=O)N2CCN(c3ccncc3)CC2)c2ccccc2)c1 | 17.8 | 0.013 | 0.56 µM
2 | CC(C)[C@H](NC(=O)c1cccc(C(=N)N)c1)C(=O)NCC1CCC(CN)CC1 (stereo partly specified) |  | 38 | 12.6 µM
3 | N=C(N)c1cccc(C(=O)NC(C(=O)NCC2CCC(CN)CC2)c2ccc(Cl)cc2)c1 (stereo unspecified) |  | 2.5 | 6 µM
4 | CSCC[C@H](NC(=O)c1cccc(C(=N)N)c1)C(=O)NCC1CCC(CN)CC1 (stereo partly specified) |  | 10.5 | 7.9 µM
5 | CSCC[C@@H](NC(=O)c1cccc(C(=N)N)c1)C(=O)NCC1CCC(CN)CC1 (stereo partly specified) |  | 2.3 | 10 µM
6 | N=C(N)c1cccc(C(=O)NCC(=O)NCC2CCC(CN)CC2)c1 (stereo unspecified) |  |  | 23 µM
7 | N=C(N)c1cccc(C(=O)N[C@@H](C(=O)N2CCC(C(=O)c3ccccc3)CC2)c2ccccc2)c1 | 1.26 |  | 0.32 µM
8 | N=C(N)c1cccc(C(=O)N[C@H](Cc2ccccc2)C(=O)NCC2CCC(CN)CC2)c1 (stereo partly specified) |  | 25.7 | 17.4 µM
9 | N=C(N)c1cccc(C(=O)N[C@@H](C(=O)NCC2CCC(CN)CC2)C2CCCCC2)c1 (stereo partly specified) |  | 0.5 | 8.5 µM
10 | N=C(N)c1cccc(C(=O)N[C@@H](C(=O)N2CCN(C(=O)c3ccccc3)CC2)c2ccccc2)c1 | 7.94 |  | 0.46 µM
11 | CC(C)[C@@H](NC(=O)c1cccc(C(=N)N)c1)C(=O)NCC1CCC(CN)CC1 (stereo partly specified) |  |  | 16.2 µM
12 | N=C(N)c1cccc(C(=O)N[C@H](C(=O)NCC2CCC(CN)CC2)C2CCCCC2)c1 (stereo partly specified) |  | 7.8 | 3.6 µM
13 | N=C(N)c1cccc(C(=O)N[C@@H](Cc2ccccc2)C(=O)NCC2CCC(CN)CC2)c1 (stereo partly specified) |  | 33.9 | 12.6 µM
14 | N=C(N)c1cccc(C(=O)N[C@@H](C(=O)N2CCN(c3ccccc3)CC2)c2ccccc2)c1 | 1.74 | 0.016 | 0.34 µM
15 | N=C(N)c1cccc(C(=O)NC(C(=O)NCC2CCC(CN)CC2)c2cccc(Cl)c2)c1 (stereo in doubt; 9) |  | 0.3 | 3.9 µM
16 | N=C(N)c1cccc(C(=O)NC(C(=O)NCC2CCC(CN)CC2)c2cccc(Cl)c2)c1 (stereo in doubt; 11) |  | 0.3 | 5.1 µM

Further lines, results first:

Row | Ki [1] [µM] | Ki [2] [µM] | Ki [3] | Structure (SMILES)
17 |  | 0.8 | 1.1 µM | N=C(N)c1cccc(C(=O)NC(C(=O)NCC2CCC(CN)CC2)c2ccc(-c3ccccc3)cc2)c1 (stereo unspecified)
18 | 3.1 | 0.85 | 3.3 µM | N=C(N)c1cccc(C(=O)N[C@@H](C(=O)NCCc2ccccc2)c2ccccc2)c1
19 |  | 0.1 | 2.1 µM | N=C(N)c1cccc(C(=O)NC(C(=O)NCC2CCC(CN)CC2)c2cccc3ccccc23)c1 (stereo unspecified)
20 | 1.18 | 0.01 | 0.54 µM | N=C(N)c1cccc(C(=O)N[C@@H](C(=O)N2CCC(C(=O)c3ccc(F)cc3)CC2)c2ccccc2)c1
21 | 6.5 |  | 4.5 µM and 5.6 µM | N=C(N)c1cccc(C(=O)NC(C(=O)NCC2CCC(CN)CC2)c2ccccc2)c1 (stereo unspecified)
22 | 2.3 | 0.028 | 5.5 µM | COc1ccc(CNC(=O)[C@H](NC(=O)c2cccc(C(=N)N)c2)c2ccccc2)cc1
23 | 7.94 | 0.12 | 2.2 µM | N=C(N)c1cccc(C(=O)N[C@@H](C(=O)N2CCN(Cc3ccccc3)CC2)c2ccccc2)c1
24 | 1.35 | 0.03 | 0.65 µM | N=C(N)c1cccc(C(=O)N[C@@H](C(=O)N2CCC(Cc3ccccc3)CC2)c2ccccc2)c1
25 |  | 0.145 | 2.2 µM | N=C(N)c1cccc(C(=O)N[C@@H](C(=O)NCCCc2ccccc2)c2ccccc2)c1
26 | 8.5 | 0.91 | 5.4 µM | N=C(N)c1cccc(C(=O)N[C@@H](C(=O)NCc2ccccc2)c2ccccc2)c1
27 | 26 | 0.5 | 4.1 µM | N=C(N)c1cccc(C(=O)N[C@@H](C(=O)NCc2ccc(CN)cc2)c2ccccc2)c1
28 | 3.8 | 0.015 | 1.26 µM | N=C(N)c1cccc(C(=O)N[C@@H](C(=O)N2CCN(c3ccc(F)cc3)CC2)c2ccccc2)c1
29 |  | 0.042 | 4.9 µM | Cc1ccc(CNC(=O)[C@H](NC(=O)c2cccc(C(=N)N)c2)c2ccccc2)cc1
